Data: PubChem BioAssay AID651945 (The Scripps Research Institute Molecular Screening Center, 2012)

Molecular target: Heat shock 70 kDa protein 1A (Homo sapiens) (UniProt P0DMV8)
Assay: Hsp70 mRNA induction by activators, late-stage follow-up, orthogonal assay, cell-based, fluorescence, HeLa (AID 651945)
Conditions: qRT-PCR, 4 h, at 10 µM, stronger effect = higher value
Summary of the method: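 system = HeLa cells, human Hsp70 gene expression | timing = 4 h compound exposure before cell harvest | measured by = Hsp70 and GAPDH transcript levels by qRT-PCR | read-out basis = GAPDH-normalized Hsp70 mRNA fold change versus DMSO | controls = DMSO vehicle-treated cells as baseline reference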

Chain of Heat shock 70 kDa protein 1A (Homo sapiens) (P0DMV8 whole entry, looked up): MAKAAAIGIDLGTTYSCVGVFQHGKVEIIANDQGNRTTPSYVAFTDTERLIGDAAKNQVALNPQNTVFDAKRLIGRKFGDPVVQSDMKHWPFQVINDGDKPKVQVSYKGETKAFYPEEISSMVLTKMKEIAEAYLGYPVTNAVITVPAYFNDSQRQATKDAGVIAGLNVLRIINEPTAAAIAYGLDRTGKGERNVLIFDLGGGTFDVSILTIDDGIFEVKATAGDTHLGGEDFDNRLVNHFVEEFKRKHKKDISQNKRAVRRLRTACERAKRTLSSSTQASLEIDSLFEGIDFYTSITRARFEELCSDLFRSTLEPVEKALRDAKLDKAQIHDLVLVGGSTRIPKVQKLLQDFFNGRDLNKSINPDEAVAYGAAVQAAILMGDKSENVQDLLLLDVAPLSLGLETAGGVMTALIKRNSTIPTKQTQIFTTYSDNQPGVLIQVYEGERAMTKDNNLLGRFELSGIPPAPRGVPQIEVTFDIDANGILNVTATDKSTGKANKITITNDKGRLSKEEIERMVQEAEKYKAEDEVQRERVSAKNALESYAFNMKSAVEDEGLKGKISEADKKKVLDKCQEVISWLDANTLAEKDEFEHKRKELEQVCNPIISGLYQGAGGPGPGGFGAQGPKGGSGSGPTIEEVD

Question: `COc1ccc(/C=C/C=C2C(=O)NC(=O)NC2=O)cc1` was tested. Which fold change did it give?
Answer: 2.4
